The values below come from ChEMBL document CHEMBL1135842, “Synthesis and biological activity of polygalloyl-dendrimers as stable tannic acid mimics” (Bioorg Med Chem Lett, 2002).

Assay [1] is described as follows: The degree of collagen cross-linking by hydrothermal shrinkage temperature was determined. Type of assay: functional. In a few lines: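 Purified skin collagen matrices incubated 48 h at room temperature with samples at 4 mM in 85% glycerol; hydrothermal shrinkage onset temperature (Ts) recorded, with untreated matrix as reference. Means of five experiments with SEM; significance versus tannic acid at p<0.05.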

A short description of assay [2]: Effective dose required for antioxidant activity was measured as dose giving 50% decolorization of 2,2-diphenyl-1-picryl-hydrazyl (DPPH). It counts as functional. The procedure, abridged:
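DPPH radical scavenging: compounds serially diluted ([…]), incubated with […] in 75% ethanol for 15 min at room temperature; absorbance read at 550 nm. ED50 (dose giving 50% decolorization) obtained by linear regression of absorbance curves; means of five experiments, SEM reported.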
Background: DPPH is a stable violet radical that fades when it is reduced.

For the molecule `O=C(O)c1cc(OCCNC(=O)c2cc(O)c(O)c(O)c2)cc(OCCNC(=O)c2cc(O)c(O)c(O)c2)c1`, the Ts in assay [1] turned out to be 58.4 °C. The molecule also came in with an ED50 in assay [2] of 13.7 µM.
In assay [1], `O=C(O)c1cc(OCCNC(=O)c2cc(OCCNC(=O)c3cc(OCCNC(=O)c4cc(O)c(O)c(O)c4)cc(OCCNC(=O)c4cc(O)c(O)c(O)c4)c3)cc(OCCNC(=O)c3cc(OCCNC(=O)c4cc(O)c(O)c(O)c4)cc(OCCNC(=O)c4cc(O)c(O)c(O)c4)c3)c2)cc(OCCNC(=O)c2cc(OCCNC(=O)c3cc(OCCNC(=O)c4cc(O)c(O)c(O)c4)cc(OCCNC(=O)c4cc(O)c(O)c(O)c4)c3)cc(OCCNC(=O)c3cc(OCCNC(=O)c4cc(O)c(O)c(O)c4)cc(OCCNC(=O)c4cc(O)c(O)c(O)c4)c3)c2)c1` had a Ts of 57 °C. Further, the ED50 in assay [2] came out at 4.7 µM.
Take `O=C(O)c1cc(O)c(O)c(O)c1`: the Ts in assay [1] is 57.5 °C. In addition, the ED50 in assay [2] came to 14.3 µM.
As to `O=C(OC[C@H]1O[C@@H](OC(=O)c2cc(O)c(O)c(OC(=O)c3cc(O)c(O)c(O)c3)c2)[C@H](OC(=O)c2cc(O)c(O)c(OC(=O)c3cc(O)c(O)c(O)c3)c2)[C@@H](OC(=O)c2cc(O)c(O)c(OC(=O)c3cc(O)c(O)c(O)c3)c2)[C@@H]1OC(=O)c1cc(O)c(O)c(OC(=O)c2cc(O)c(O)c(O)c2)c1)c1cc(O)c(O)c(OC(=O)c2cc(O)c(O)c(O)c2)c1`, the Ts in assay [1] amounted to 59.5 °C. The molecule further yielded an ED50 in assay [2] of 2.9 µM.
Molecule `O=C(O)c1cc(OCCNC(=O)c2cc(OCCNC(=O)c3cc(O)c(O)c(O)c3)cc(OCCNC(=O)c3cc(O)c(O)c(O)c3)c2)cc(OCCNC(=O)c2cc(OCCNC(=O)c3cc(O)c(O)c(O)c3)cc(OCCNC(=O)c3cc(O)c(O)c(O)c3)c2)c1` registered a Ts in assay [1] of 57.9 °C. The molecule also came in with an ED50 in assay [2] of 7.4 µM.
